Results from ChEMBL document CHEMBL1687892, “Potent agonists of the protease activated receptor 2 (PAR2)” (J Med Chem, 2011).
Calls of active or inactive are those of the source. No cut-off for these calls is given here.

Legend:
Format in all cases: functional, cell-based
[1] = biological target: Proteinase-activated receptor 2 (Homo sapiens) (UniProt P55085); assay: Agonist activity at human PAR2 expressed in human HeLa cells assessed as increase in intracellular calcium levels at 5 uM by fura-2-AM dye based digital imaging microscopy
Sequence of Proteinase-activated receptor 2 (Homo sapiens) (P55085 whole entry): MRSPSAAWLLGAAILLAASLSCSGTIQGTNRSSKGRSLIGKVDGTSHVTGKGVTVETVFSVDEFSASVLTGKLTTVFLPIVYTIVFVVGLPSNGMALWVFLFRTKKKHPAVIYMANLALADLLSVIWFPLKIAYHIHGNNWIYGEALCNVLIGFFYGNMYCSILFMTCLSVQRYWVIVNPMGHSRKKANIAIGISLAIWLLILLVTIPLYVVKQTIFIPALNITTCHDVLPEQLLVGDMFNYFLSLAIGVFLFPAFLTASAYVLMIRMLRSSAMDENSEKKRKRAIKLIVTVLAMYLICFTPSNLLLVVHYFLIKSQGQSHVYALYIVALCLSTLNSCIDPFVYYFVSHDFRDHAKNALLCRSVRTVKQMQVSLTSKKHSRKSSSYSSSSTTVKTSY

[2] = biological target: Proteinase-activated receptor 2 (Homo sapiens) (UniProt P55085); assay: Agonist activity at human PAR2 expressed in rat kNRK cells assessed as increase in intracellular calcium levels at 5 uM by fura-2-AM dye based digital imaging microscopy
Outline: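 Cells transfected with human PAR2 (HeLa-PAR2 or kNRK-PAR2) were compared with low-expressing or plasmid-control cells of the same line. Cells were grown on matrix-coated coverslips and loaded with fura-2. 5 μM agonist was added, and mean [Ca2+]i of all cells in the field (~90) was imaged every 0.6 s, ± SEM.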

[3] = biological target: Proteinase-activated receptor 2 (Homo sapiens) (UniProt P55085); assay: Agonist activity at PAR2 in human 16HBE14o cells assessed as activated cells at 100 uM by intracellular calcium mobilization fura-2-AM assay
Outline: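 16HBE14o- cells were grown 5–7 days on matrix-coated coverslips, loaded with fura-2, and imaged by digital microscopy over 3 min (80–100 cells). A cell counted as activated if [Ca2+]i rose to ≥200 nM from a resting 50–75 nM, scored as % of cells. Doses ran from 100 μM down to 250 nM. EC50 came from % responding. Mean ± SEM, N ≥ 2 at 100 μM, N ≥ 4 otherwise.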

[4] = biological target: Proteinase-activated receptor 2 (Homo sapiens) (UniProt P55085); assay: Agonist activity at PAR2 in human 16HBE14o cells assessed as activated cells at […] by intracellular calcium mobilization fura-2-AM assay
[5] = biological target: Proteinase-activated receptor 2 (Homo sapiens) (UniProt P55085); assay: Agonist activity at PAR2 in human 16HBE14o cells assessed as increase in intracellular calcium levels at […] by in vitro physiological response assay

Activity [1] | Activity [2] | Activity [3] | Activity [4] | Activity [5] | Structure (SMILES)
Active | Active |  |  |  | CC[C@H](C)[C@H](NC(=O)[C@H](CC(C)C)NC(=O)c1ccc(N)nc1)C(=O)NCC(=O)N[C@@H](CCCNC(=N)N)C(=O)N[C@@H](CC(C)C)C(N)=O
 |  | 0% |  |  | CC[C@H](C)[C@H](NC(=O)[C@H](CC(C)C)NC(=O)c1cccnc1O)C(=O)NCC(=O)N[C@@H](CCCNC(=N)N)C(=O)N[C@@H](CC(C)C)C(N)=O
 |  | Active | inactive |  | CC[C@H](C)[C@H](NC(=O)[C@H](CC(C)C)NC(=O)c1cnccn1)C(=O)NCC(=O)N[C@@H](CCCNC(=N)N)C(=O)N[C@@H](CC(C)C)C(N)=O
Active | Active |  |  |  | CC[C@H](C)[C@H](NC(=O)[C@H](CC(C)C)NC(=O)c1csc(N)n1)C(=O)NCC(=O)N[C@@H](CCCNC(=N)N)C(=O)N[C@@H](CC(C)C)C(N)=O
 |  | Active | inactive | inactive | CC[C@H](C)[C@H](NC(=O)[C@H](CC(C)C)NC(=O)c1ccnc(N)c1)C(=O)NCC(=O)N[C@@H](CCCNC(=N)N)C(=O)N[C@@H](CC(C)C)C(N)=O
 |  | Active | inactive | inactive | CC[C@H](C)[C@H](NC(=O)[C@H](CC(C)C)NC(=O)c1cccnc1N)C(=O)NCC(=O)N[C@@H](CCCNC(=N)N)C(=O)N[C@@H](CC(C)C)C(N)=O

Continued, molecule first:

Structure (SMILES) | Activity [1] | Activity [2] | Activity [3] | Activity [4] | Activity [5]
CC[C@H](C)[C@H](NC(=O)[C@H](CC(C)C)NC(=O)c1ccc(S(N)(=O)=O)cc1)C(=O)NCC(=O)N[C@@H](CCCNC(=N)N)C(=O)N[C@@H](CC(C)C)C(N)=O |  |  | Active | inactive | 
CC[C@H](C)[C@H](NC(=O)[C@H](CC(C)C)NC(=O)c1cccc2[nH]ccc12)C(=O)NCC(=O)N[C@@H](CCCNC(=N)N)C(=O)N[C@@H](CC(C)C)C(N)=O |  |  | 0% |  | 
CC[C@H](C)[C@H](NC(=O)[C@H](CC(C)C)NC(=O)CC#N)C(=O)NCC(=O)N[C@@H](CCCNC(=N)N)C(=O)N[C@@H](CC(C)C)C(N)=O |  |  | Active | inactive | 
CC[C@H](C)[C@H](NC(=O)[C@H](CC(C)C)NC(=O)CCN1CCCCC1)C(=O)NCC(=O)N[C@@H](CCCNC(=N)N)C(=O)N[C@@H](CC(C)C)C(N)=O |  |  | 0% |  | 
CC[C@H](C)[C@H](NC(=O)[C@H](CC(C)C)NC(=O)c1nc(N)n[nH]1)C(=O)NCC(=O)N[C@@H](CCCNC(=N)N)C(=O)N[C@@H](CC(C)C)C(N)=O |  |  | Active | inactive | inactive
CC[C@H](C)[C@H](NC(=O)[C@H](CC(C)C)NC(=O)COCC(=O)O)C(=O)NCC(=O)N[C@@H](CCCNC(=N)N)C(=O)N[C@@H](CC(C)C)C(N)=O |  |  | 0% |  | 
CC[C@H](C)[C@H](NC(=O)[C@H](CC(C)C)NC(=O)Cc1c[nH]c2ccccc12)C(=O)NCC(=O)N[C@@H](CCCNC(=N)N)C(=O)N[C@@H](CC(C)C)C(N)=O |  |  | 0% |  | 
